Laboratory results from ChEMBL document CHEMBL1155155, “Single-dose pharmacokinetics of intravenous itraconazole and hydroxypropyl-beta-cyclodextrin in infants, children, and adolescents” (Antimicrob Agents Chemother, 2007).

Columns and labels:
[1] = AUC (0 to 24 hrs) in children of >6-12 yrs age at risk for fungal infection at 2.5 mg/kg, iv in 0.1 g/kg hydroxypropyl-beta-cyclodextrin administered as single dose; format: ADME, organism-based; parameters: time < 24 hr, dose 2.5 mg/kg, route intravenous; conditions: human, plasma
How it was run: (§1)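 Single 1-h IV infusion. Plasma sampled from the contralateral limb predose and at 1–120 h (>2 y) or 1–96 h (<2 y). Itraconazole was extracted with internal standard and quantified by C18 HPLC with UV 263 nm detection, linear range 2–2,000 ng/ml. Noncompartmental analysis: Cmax by inspection, AUC0-24 by trapezoidal rule, AUC extrapolated via λz, CL and Vz from AUC0-∞.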

[2] = test system: Homo sapiens; test: AUC (0 to 24 hrs) in infants of 0.6-2 yrs age at risk for fungal infection assessed as hydroxyitraconazole level at 2.5 mg/kg, iv in 0.1 g/kg hydroxypropyl-beta-cyclodextrin administered as single dose; format: ADME, organism-based, Plasma; parameters: time < 24 hr, dose 2.5 mg/kg, route intravenous; conditions: in vivo
How it was run: (§2)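 Single 1-h constant-rate IV infusion. Venous plasma sampled predose and to 120 h (>2 y) or 96 h (<2 y), then stored at –20°C. Hydroxyitraconazole was measured by borate/isoamylalcohol-heptane extraction, HCl back-extraction, C18 HPLC and UV 263 nm, with a linear range of 5–5,000 ng/ml. Noncompartmental analysis: Cmax and tmax by inspection, AUC0-24 by trapezoidal rule.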

[3] = AUC (0 to 24 hrs) in human at risk for fungal infection at 2.5 mg/kg, iv in 0.1 g/kg hydroxypropyl-beta-cyclodextrin administered as single dose; format: ADME, organism-based; parameters: time < 24 hr, dose 2.5 mg/kg, route intravenous; conditions: plasma; how it was run: as §1
[4] = Apparent volume of distribution in children of >6-12 yrs age at risk for fungal infection at 2.5 mg/kg, iv in 0.1 g/kg hydroxypropyl-beta-cyclodextrin administered as single dose; format: ADME, organism-based; parameters: dose 2.5 mg/kg, route intravenous; conditions: human, in vivo; how it was run: as §1
[5] = test system: Homo sapiens; test: Cmax in adolescents of >12-16 yrs age at risk for fungal infection assessed as hydroxyitraconazole level at 2.5 mg/kg, iv in 0.1 g/kg hydroxypropyl-beta-cyclodextrin administered as single dose; format: ADME, organism-based; parameters: dose 2.5 mg/kg, route intravenous; conditions: in vivo; how it was run: as §2
[6] = test system: Homo sapiens; test: Half life in human at risk for fungal infection assessed as hydroxyitraconazole level at 2.5 mg/kg, iv in 0.1 g/kg hydroxypropyl-beta-cyclodextrin administered as single dose; format: ADME, organism-based; parameters: dose 2.5 mg/kg, route intravenous; conditions: in vivo; how it was run: as §2
[7] = test system: Homo sapiens; test: AUC (0 to 24 hrs) in human at risk for fungal infection assessed as hydroxyitraconazole level at 2.5 mg/kg, iv in 0.1 g/kg hydroxypropyl-beta-cyclodextrin administered as single dose; format: ADME, organism-based, Plasma; parameters: time < 24 hr, dose 2.5 mg/kg, route intravenous; conditions: in vivo; how it was run: as §2
[8] = Apparent volume of distribution in infants of 0.6-2 yrs age at risk for fungal infection at 2.5 mg/kg, iv in 0.1 g/kg hydroxypropyl-beta-cyclodextrin administered as single dose; format: ADME, organism-based; parameters: dose 2.5 mg/kg, route intravenous; conditions: human, in vivo; how it was run: as §1
[9] = Clearance in children of >6-12 yrs age at risk for fungal infection at 2.5 mg/kg, iv in 0.1 g/kg hydroxypropyl-beta-cyclodextrin administered as single dose; format: ADME, organism-based; parameters: dose 2.5 mg/kg, route intravenous; conditions: human, in vivo; how it was run: as §1
[10] = test system: Homo sapiens; test: AUC (0 to 24 hrs) in adolescents of >12-16 yrs age at risk for fungal infection assessed as hydroxyitraconazole level at 2.5 mg/kg, iv in 0.1 g/kg hydroxypropyl-beta-cyclodextrin administered as single dose; format: ADME, organism-based, Plasma; parameters: time < 24 hr, dose 2.5 mg/kg, route intravenous; conditions: in vivo; how it was run: as §2
[11] = test system: Homo sapiens; test: Tmax in adolescents of >12-16 yrs age at risk for fungal infection assessed as hydroxyitraconazole level at 2.5 mg/kg, iv in 0.1 g/kg hydroxypropyl-beta-cyclodextrin administered as single dose; format: ADME, organism-based; parameters: dose 2.5 mg/kg, route intravenous; conditions: in vivo; how it was run: as §2
[12] = Cmax in children of >6-12 yrs age at risk for fungal infection at 2.5 mg/kg, iv in 0.1 g/kg hydroxypropyl-beta-cyclodextrin administered as single dose; format: ADME, organism-based; parameters: dose 2.5 mg/kg, route intravenous; conditions: human, in vivo; how it was run: as §1
[13] = test system: Homo sapiens; test: Toxicity in human at risk for fungal infection assessed as occurrence of adverse events at 2.5 mg/kg, iv in 0.1 g/kg hydroxypropyl-beta-cyclodextrin administered as single dose; format: organism-based; parameters: dose 2.5 mg/kg, route intravenous; conditions: in vivo
How it was run: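 Safety was assessed by medical history, physical examination, complete blood count, serum chemistry, liver function tests and urinalysis. These were done before the single 1-h IV infusion and again at study completion. Subjects stayed at the study facility through 24 h postdose.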

[14] = test system: Homo sapiens; test: Half life in children of >6-12 yrs age at risk for fungal infection assessed as hydroxyitraconazole level at 2.5 mg/kg, iv in 0.1 g/kg hydroxypropyl-beta-cyclodextrin administered as single dose; format: ADME, organism-based; parameters: dose 2.5 mg/kg, route intravenous; conditions: in vivo; how it was run: as §2
[15] = test system: Homo sapiens; test: Tmax in children of >2-6 yrs age at risk for fungal infection assessed as hydroxyitraconazole level at 2.5 mg/kg, iv in 0.1 g/kg hydroxypropyl-beta-cyclodextrin administered as single dose; format: ADME, organism-based; parameters: dose 2.5 mg/kg, route intravenous; conditions: in vivo; how it was run: as §2
[16] = test system: Homo sapiens; test: AUC (0 to 24 hrs) in children of >6-12 yrs age at risk for fungal infection assessed as hydroxyitraconazole level at 2.5 mg/kg, iv in 0.1 g/kg hydroxypropyl-beta-cyclodextrin administered as single dose; format: ADME, organism-based, Plasma; parameters: time < 24 hr, dose 2.5 mg/kg, route intravenous; conditions: in vivo; how it was run: as §2
[17] = test system: Homo sapiens; test: Cmax in human at risk for fungal infection assessed as hydroxyitraconazole level at 2.5 mg/kg, iv in 0.1 g/kg hydroxypropyl-beta-cyclodextrin administered as single dose; format: ADME, organism-based; parameters: dose 2.5 mg/kg, route intravenous; conditions: in vivo
How it was run: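 Single constant-rate IV infusion over 1 h. Heparinised venous plasma was drawn predose and at 1–120 h (>2 yr) or 1–96 h (<2 yr, randomised to the itraconazole/metabolite arm), then stored at –20°C. Analysis used borate-buffered liquid-liquid extraction with internal standard, C18 HPLC and UV detection at 263 nm, linear 5–5,000 ng/ml. Individual Cmax was read by visual inspection, noncompartmental.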

[18] = test system: Homo sapiens; test: Half life in adolescents of >12-16 yrs age at risk for fungal infection assessed as hydroxyitraconazole level at 2.5 mg/kg, iv in 0.1 g/kg hydroxypropyl-beta-cyclodextrin administered as single dose; format: ADME, organism-based; parameters: dose 2.5 mg/kg, route intravenous; conditions: in vivo; how it was run: as §2
[19] = Half life in children of >2-6 yrs age at risk for fungal infection at 2.5 mg/kg, iv in 0.1 g/kg hydroxypropyl-beta-cyclodextrin administered as single dose; format: ADME, organism-based; parameters: dose 2.5 mg/kg, route intravenous; conditions: human, in vivo; how it was run: as §1
[20] = test system: Homo sapiens; test: Tmax in children of >6-12 yrs age at risk for fungal infection assessed as hydroxyitraconazole level at 2.5 mg/kg, iv in 0.1 g/kg hydroxypropyl-beta-cyclodextrin administered as single dose; format: ADME, organism-based; parameters: dose 2.5 mg/kg, route intravenous; conditions: in vivo; how it was run: as §2
[21] = test system: Homo sapiens; test: AUC (0 to 24 hrs) in children of >2-6 yrs age at risk for fungal infection at 2.5 mg/kg, iv in 0.1 g/kg hydroxypropyl-beta-cyclodextrin administered as single dose; format: ADME, organism-based, Plasma; parameters: time < 24 hr, dose 2.5 mg/kg, route intravenous; conditions: in vivo; how it was run: as §1
[22] = Half life in children of >6-12 yrs age at risk for fungal infection at 2.5 mg/kg, iv in 0.1 g/kg hydroxypropyl-beta-cyclodextrin administered as single dose; format: ADME, organism-based; parameters: dose 2.5 mg/kg, route intravenous; conditions: human, in vivo; how it was run: as §1
[23] = Cmax in human at risk for fungal infection at 2.5 mg/kg, iv in 0.1 g/kg hydroxypropyl-beta-cyclodextrin administered as single dose; format: ADME, organism-based; parameters: dose 2.5 mg/kg, route intravenous; conditions: in vivo; how it was run: as §1

**Q.** What does the source list for CCC(C)n1ncn(-c2ccc(N3CCN(c4ccc(OCC5COC(Cn6cncn6)(c6ccc(Cl)cc6Cl)O5)cc4)CC3)cc2)c1=O (stereo not drawn) [ITRACONAZOLE]?
**A.** AUC(0-t) at 24 h [1]: 3760 ng·h/mL; AUC [2]: 4155 ng·h/mL; AUC(0-t) at 24 h [3]: 4920 ng·h/mL; Vd [4]: 13.9 L/kg; Cmax [5]: 321 ng/mL; t1/2 [6]: 13.3 h; AUC [7]: 3811 ng·h/mL; Vd [8]: 23.6 L/kg; clearance [9]: 10.3 mL/min/kg; AUC [10]: 3133 ng·h/mL; Tmax [11]: 1.2 h; Cmax [12]: 785 ng/mL; Activity [13]: Toxic; t1/2 [14]: 14.3 h; Tmax [15]: 2.9 h; AUC [16]: 4166 ng·h/mL; Cmax [17]: 293 ng/mL; t1/2 [18]: 12.3 h; half-life [19]: 14 h; Tmax [20]: 1.7 h; AUC [21]: 9510 ng·h/mL; half-life [22]: 17.2 h; Cmax [23]: 1020 ng/mL
